Measured values from ChEMBL document CHEMBL4321823, “Benzyl Phenylsemicarbazides: A Chemistry-Driven Approach Leading to G Protein-Biased Dopamine D4 Receptor Agonists with High Subtype Selectivity” (J Med Chem, 2019).

What was measured:
Type in all cases: cell-based
[1] = molecular target: T1, D(2) dopamine receptor (Homo sapiens, UniProt P14416); assay: Displacement of [3H] Spiperone from human D2L receptor expressed in CHO cells by competitive radioligand binding assay
[2] = molecular target: D(3) dopamine receptor (Homo sapiens, UniProt P35462); assay: Displacement of [3H] Spiperone from human D3 receptor expressed in CHO cells by competitive radioligand binding assay
Chain of D(3) dopamine receptor (P35462 whole entry): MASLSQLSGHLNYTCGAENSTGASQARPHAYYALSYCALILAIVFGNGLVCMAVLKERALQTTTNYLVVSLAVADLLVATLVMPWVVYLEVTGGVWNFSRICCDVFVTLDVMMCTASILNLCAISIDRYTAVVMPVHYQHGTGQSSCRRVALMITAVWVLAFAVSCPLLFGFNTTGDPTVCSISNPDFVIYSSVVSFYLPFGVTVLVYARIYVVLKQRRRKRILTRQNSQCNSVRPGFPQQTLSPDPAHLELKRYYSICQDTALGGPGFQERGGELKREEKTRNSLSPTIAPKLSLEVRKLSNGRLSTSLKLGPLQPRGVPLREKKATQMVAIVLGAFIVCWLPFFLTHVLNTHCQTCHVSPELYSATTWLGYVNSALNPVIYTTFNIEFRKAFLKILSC

[3] = organism: Homo sapiens; assay: Selectivity index, ratio of Ki for displacement of [3H] Spiperone from human D3 receptor expressed in CHO cells to Ki for displacement of [3H] Spiperone from human D4.4 receptor expressed in CHO cells
Outline: (§1)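 Competition binding against [3H]spiperone on membranes of CHO cells stably expressing cloned human D2L, D2S, D3 or D4.4 receptors. Ki from monophasic curve fits; mean ± SEM of three to seven experiments, each in triplicate. Selectivity calculated as Ki(D2L, D2S or D3) divided by Ki(D4.4).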

[4] = molecular target: T1, D(2) dopamine receptor; assay: Displacement of [3H] Spiperone from human D2S receptor expressed in CHO cells by competitive radioligand binding assay
[5] = organism: Homo sapiens; assay: Selectivity index, ratio of Ki for displacement of [3H] Spiperone from human D2L receptor expressed in CHO cells to Ki for displacement of [3H] Spiperone from human D4.4 receptor expressed in CHO cells; outline: as §1
[6] = molecular target: T2, D(4) dopamine receptor (Homo sapiens, UniProt P21917); assay: Displacement of [3H] Spiperone from human D4.4 receptor expressed in CHO cells by competitive radioligand binding assay
T2 sequence (P21917 whole entry): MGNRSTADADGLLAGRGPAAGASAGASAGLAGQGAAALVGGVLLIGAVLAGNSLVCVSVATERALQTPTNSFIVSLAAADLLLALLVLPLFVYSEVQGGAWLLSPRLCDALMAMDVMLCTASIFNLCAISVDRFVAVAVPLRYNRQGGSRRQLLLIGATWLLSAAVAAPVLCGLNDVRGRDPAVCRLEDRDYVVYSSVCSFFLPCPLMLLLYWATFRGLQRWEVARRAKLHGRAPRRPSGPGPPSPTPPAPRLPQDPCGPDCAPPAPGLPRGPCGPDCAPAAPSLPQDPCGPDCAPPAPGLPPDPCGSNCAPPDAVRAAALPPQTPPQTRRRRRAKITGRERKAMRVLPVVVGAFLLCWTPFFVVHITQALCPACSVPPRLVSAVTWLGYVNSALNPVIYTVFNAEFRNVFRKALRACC

[7] = organism: Homo sapiens; assay: Selectivity index, ratio of Ki for displacement of [3H] Spiperone from human D2S receptor expressed in CHO cells to Ki for displacement of [3H] Spiperone from human D4.4 receptor expressed in CHO cells; outline: as §1

T1 sequence (P14416 whole entry): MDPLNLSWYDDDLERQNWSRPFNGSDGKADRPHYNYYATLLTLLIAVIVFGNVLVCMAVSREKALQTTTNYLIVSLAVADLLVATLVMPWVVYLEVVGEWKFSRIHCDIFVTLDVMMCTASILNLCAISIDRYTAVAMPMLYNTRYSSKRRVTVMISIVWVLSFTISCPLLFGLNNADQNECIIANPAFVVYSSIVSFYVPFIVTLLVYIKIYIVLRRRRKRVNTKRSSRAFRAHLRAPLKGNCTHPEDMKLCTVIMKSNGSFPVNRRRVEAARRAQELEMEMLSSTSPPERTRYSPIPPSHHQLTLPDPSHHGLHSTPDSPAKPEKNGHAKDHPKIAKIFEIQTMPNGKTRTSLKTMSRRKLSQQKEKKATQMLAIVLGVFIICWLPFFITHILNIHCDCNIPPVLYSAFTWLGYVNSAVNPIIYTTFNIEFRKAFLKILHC

Row | Compound | Ki [1] [nM] | Ki [2] [nM] | Ratio Ki [3] | Ki [4] [nM] | Ratio Ki [5] | Ki [6] [nM] | Ratio Ki [7]
1 | COc1ccccc1N1CCN(CCCNC(=O)NN(Cc2ccc(C#N)cc2)c2ccc(F)cc2)CC1 | 210 | 640 | 43 | 120 | 14 | 15 | 8
2 | O=C(NCCCN1CCN(c2ncccn2)CC1)NN(Cc1ccc(F)cc1)c1ccccc1 | 430 | 1900 | 100 | 310 | 23 | 19 | 16
3 | C=C(C)CN(NC(=O)NCCCN1CCN(c2ccccc2OC)CC1)c1ccc(OC)cc1 | 210 | 860 | 13 | 300 | 3.3 | 64 | 4.7
4 | COc1ccc(N(Cc2ccccc2F)NC(=O)NCCCN2CCN(c3ccccc3OC)CC2)cc1 | 42 | 76 | 29 | 19 | 16 | 2.6 | 7.3
5 | O=C(NCCCN1CCN(c2ccc(I)cc2)CC1)NN(Cc1ccccc1)c1ccccc1 | 690 | 1300 | 62 | 670 | 33 | 21 | 32
6 | O=C(NCCCN1CCN(c2ccc(Cl)cc2)CC1)NN(Cc1ccccc1)c1ccccc1 | 640 | 1100 | 110 | 410 | 66 | 9.7 | 42
7 | COc1ccccc1N1CCN(CCCNC(=O)NN(Cc2ccccc2)c2ccc(Cl)cc2)CC1 | 32 | 130 | 45 | 23 | 11 | 2.9 | 7.9
8 | COc1ccc(N(Cc2cccc(F)c2)NC(=O)NCCCN2CCN(c3ccccc3OC)CC2)cc1 | 59 | 86 | 14 | 35 | 10 | 6.2 | 5.6
9 | COc1ccccc1N1CCN(CCCNC(=O)NN(Cc2ccccc2)c2ccc(Cl)cc2Cl)CC1 | 35 | 61 | 4 | 24 | 2.3 | 15 | 1.6
10 | COc1ccccc1N1CCN(CCCNC(=O)NN(Cc2ccc(-c3ccccc3)cc2)c2ccc(F)cc2)CC1 | 140 | 110 | 19 | 42 | 24 | 5.9 | 7.1
11 | COc1ccc(N(Cc2ccccc2)NC(=O)NCCCN2CCN(c3ccccc3OC)CC2)cc1 | 45 | 120 | 71 | 19 | 26 | 1.7 | 11
12 | COc1ccccc1N1CCN(CCCNC(=O)NN(Cc2ccccc2F)c2ccc(F)cc2)CC1 | 92 | 160 | 44 | 47 | 26 | 3.6 | 13
13 | O=C(NCCCN1CCN(c2ccc(Cl)cc2)CC1)NN(Cc1ccc(F)cc1)c1ccccc1 | 500 | 850 | 50 | 380 | 29 | 17 | 22
14 | C=CCN(NC(=O)NCCCN1CCN(c2ccccc2OC)CC1)c1ccc(OC)cc1 | 180 | 660 | 11 | 340 | 3 | 61 | 5.6
15 | COc1ccccc1N1CCN(CCCCNC(=O)NN(Cc2ccccc2)c2ccc(F)cc2)CC1 | 160 | 76 | 17 | 94 | 36 | 4.4 | 21
16 | O=C(NCCN1CCN(c2ccc(I)cc2)CC1)NN(Cc1ccccc1)c1ccccc1 | 490 | 1800 | 38 | 510 | 11 | 44 | 12
17 | COc1ccccc1N1CCN(CCCNC(=O)NN(Cc2ccccc2F)c2ccc(Br)cc2)CC1 | 45 | 92 | 28 | 22 | 14 | 3.3 | 6.7
